Rows were chosen to be rich in hits. Some 3.5% of all compounds tested hit in one or more screens of this group.
RGS4 pot – RGS4 potentiators or activators, primary screen, cell-based, HEK293 M3R inducible RGS4, calcium flux; carbachol calcium flux Fluo4; hits give low values; hit rate 0.92% among 310,000; B-score at 10 µM;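 active means B-score of the integrated calcium signal more than 4 SD below the library mean, with starting fluorescence not abnormally high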;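 further: negative B-score means reduced calcium response which marks RGS4 activation or potentiation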
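test system = M3R-expressing HEK293 line, RGS4 induced by doxycycline | probe or stimulus = carbachol at ECmax as muscarinic agonist stimulus | timing = dye loading 30 min 37 °C, buffer rest 30 min RT | signal = calcium dye Fluo4 fluorescence | evaluation = B score from integrated fluorescence ratio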
MrgX1 allo act – positive allosteric modulators of MrgX1, primary screen, HEK293 cells, Fluo-4 calcium flux; B-score at 10 µM; FDSS; hits give high values; Mas-related G-protein coupled receptor member X1 (Homo sapiens), Q96LB2; hit rate 0.63% among 310,000;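 active means plate-corrected calcium response at least 3 library SD above typical, normal starting fluorescence, not activating the receptor alone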;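 further: compound read alongside a low EC10 to EC30 dose of BAM8-22 agonist; peak minus trough fluorescence over baseline measured at the second addition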
Target sequence (Q96LB2 whole entry, looked up): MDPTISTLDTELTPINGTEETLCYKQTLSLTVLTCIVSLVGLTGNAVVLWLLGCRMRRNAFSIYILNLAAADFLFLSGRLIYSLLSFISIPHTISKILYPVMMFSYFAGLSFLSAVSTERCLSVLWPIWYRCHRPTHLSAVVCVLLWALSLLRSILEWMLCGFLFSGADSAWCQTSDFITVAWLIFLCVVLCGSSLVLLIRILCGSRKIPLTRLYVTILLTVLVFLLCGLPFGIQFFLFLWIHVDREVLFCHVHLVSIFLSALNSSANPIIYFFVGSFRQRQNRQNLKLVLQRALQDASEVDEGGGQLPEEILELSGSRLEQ
MrgX1 agonist – agonists of human MrgX1 receptor, primary screen, HEK293 cells, Fluo-4 calcium flux; Mas-related G-protein coupled receptor member X1 (Homo sapiens), Q96LB2; Fluo-4 calcium fluorescence, agonist mode; hits give high values; B-score at 10 µM; hit rate 0.44% among 310,000; AID 588627, 2011;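 active means calcium response B-score plate-corrected fluorescence ratio at least 3 library SD, with starting fluorescence B-score inside 5 SD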
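Material: MrgX1-expressing HEK293 cells / Dosing: compound as first of three additions / Incubation: overnight seeding, then 1 h dark dye loading / Signal: Fluo-4 NW calcium fluorescence / Evaluation: B-scored fluorescence response ratio / Benchmarks: positive and negative control wells on each plate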
RGS4 inh – RGS4 inhibitors, primary screen, cell-based, HEK293 M3R inducible RGS4, calcium flux | Fluo-4 calcium flux; hits give high values; triggered by carbachol at its EC20 | B-score at 10 µM | hit rate 0.45% among 310,000 | AID 463165, 2010;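 active means B-score, a plate-corrected calcium signal, over three deviations above library mean, with baseline fluorescence within five deviations of library mean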;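 further: RGS4 expression induced by doxycycline in cells with stable M3 receptor; B-score is computed from the integrated fluorescence ratio over baseline after carbachol; higher B-score means a larger calcium signal and so more RGS4 inhibition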
Target sequence (P49798 whole entry, looked up): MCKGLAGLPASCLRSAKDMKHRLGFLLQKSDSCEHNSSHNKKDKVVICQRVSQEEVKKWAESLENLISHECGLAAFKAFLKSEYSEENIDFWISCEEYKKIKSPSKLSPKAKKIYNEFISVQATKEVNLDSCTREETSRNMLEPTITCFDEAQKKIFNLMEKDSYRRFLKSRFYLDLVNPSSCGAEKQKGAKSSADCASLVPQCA
MrgX1 antagonist – antagonists of human MrgX1 receptor, primary screen, HEK293 cells, Fluo-4 calcium flux. BAM8-22 antagonism; hits give low values. B-score at 10 µM. hit rate 1.3% among 310,000. AID 588676, 2011;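 active means calcium-response B-score plate-corrected more than 3 library SD below zero, starting fluorescence within 5 deviations, no agonist response on first addition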;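 further: peak minus trough fluorescence over baseline after final BAM8-22 challenge near maximal dose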
* marks the source's active call; other numbers are inactive results.

Screening O=C(O)c1cc(S(=O)(=O)N2CCN(C(c3ccccc3)c3ccccc3)CC2)ccc1Cl returned RGS4 pot inactive, MrgX1 allo act inactive, MrgX1 agonist inactive, RGS4 inh inactive and MrgX1 antagonist inactive.
N#Cc1c(Cl)nsc1NCCN1CCOCC1 was read as RGS4 pot inactive, MrgX1 allo act inactive, MrgX1 agonist inactive, RGS4 inh inactive and MrgX1 antagonist inactive.
`O=c1oc2ccccc2nc1/C=C(O)/C=C\c1ccccc1` gave RGS4 pot inactive, MrgX1 allo act 8.58*, MrgX1 agonist inactive, RGS4 inh inactive and MrgX1 antagonist inactive.
Screening COC(=O)C1=C(C)N(Cc2ccco2)C(=O)/C1=C\c1ccc([N+](=O)[O-])cc1 returned RGS4 pot inactive, MrgX1 allo act inactive, MrgX1 agonist 28.2*, RGS4 inh inactive and MrgX1 antagonist inactive.
For Cc1sc2nc(CSC(C)C(=O)N(C)CC(=O)Nc3ccccc3C(F)(F)F)[nH]c(=O)c2c1C (stereo unspecified) the results were RGS4 pot -7.12*, MrgX1 allo act inactive, MrgX1 agonist inactive, RGS4 inh inactive and MrgX1 antagonist inactive.
Screening CCCCN(C(=O)c1cccc(S(=O)(=O)N2CCN(Cc3ccccc3)CC2)c1)c1ccccc1 returned RGS4 pot inactive, MrgX1 allo act inactive, MrgX1 agonist inactive, RGS4 inh inactive and MrgX1 antagonist -4.72*.
`CCOC(=O)C1=NOC2C3CC(C12)C1C(=O)N(CCc2ccc(OC)c(OC)c2)C(=O)C31` (stereo unspecified) gave RGS4 pot inactive, MrgX1 allo act inactive, MrgX1 agonist inactive, RGS4 inh inactive and MrgX1 antagonist inactive.
For Cc1ccc(C)c(NC(=O)C2CC3c4ccccc4C2c2ccccc23)c1 (stereo unspecified) the results were RGS4 pot inactive, MrgX1 allo act inactive, MrgX1 agonist inactive, RGS4 inh inactive and MrgX1 antagonist -5.45*.
Screening O=C(Nc1ccc(N2CCOCC2)cc1)C1(c2ccc(Cl)cc2)CCC1 returned RGS4 pot inactive, MrgX1 allo act inactive, MrgX1 agonist inactive, RGS4 inh inactive and MrgX1 antagonist inactive.
Screening COc1ccc(CCNC(=O)CN(c2cc([N+](=O)[O-])ccc2OC)S(C)(=O)=O)cc1 returned RGS4 pot inactive, MrgX1 allo act inactive, MrgX1 agonist inactive, RGS4 inh inactive and MrgX1 antagonist -5.06*.
For Cc1nn(-c2ccc(Cl)cc2)c(Cl)c1/C=N/NC(=O)c1ccc(NS(=O)(=O)c2cccs2)cc1 the results were RGS4 pot inactive, MrgX1 allo act 13.1*, MrgX1 agonist inactive, RGS4 inh inactive and MrgX1 antagonist inactive.
CCOc1ccc(N2CC(C(=O)NC3CCCC3)CC2=O)cc1 (stereo unspecified) was read as RGS4 pot inactive, MrgX1 allo act inactive, MrgX1 agonist inactive, RGS4 inh inactive and MrgX1 antagonist inactive.
Screening Cc1nccn1CC(=O)N/N=C/c1cc(Br)cs1 returned RGS4 pot inactive, MrgX1 allo act inactive, MrgX1 agonist inactive, RGS4 inh inactive and MrgX1 antagonist -5.26*.
COc1cc(C(=O)Nc2cccc(NC(=O)c3cccs3)c2)cc(OC)c1OC was read as RGS4 pot inactive, MrgX1 allo act inactive, MrgX1 agonist inactive, RGS4 inh inactive and MrgX1 antagonist inactive.
Screening CCN(CC)c1ccc2cc(C(=O)NCc3ccc(F)cc3)c(=N)oc2c1 returned RGS4 pot inactive, MrgX1 allo act inactive, MrgX1 agonist 36.5*, RGS4 inh inactive and MrgX1 antagonist inactive.
`CCOC(=O)c1nn(-c2ccc(Cl)cc2Cl)c(=N)c(C#N)c1C` gave RGS4 pot inactive, MrgX1 allo act inactive, MrgX1 agonist inactive, RGS4 inh inactive and MrgX1 antagonist -7.53*.
For N#C/C(=C\c1ccc(O)c(O)c1)S(=O)(=O)c1ccccc1 the results were RGS4 pot inactive, MrgX1 allo act 13.7*, MrgX1 agonist inactive, RGS4 inh inactive and MrgX1 antagonist inactive.
For COc1c2c(nc3occc13)C(CC=C(C)C)(OC)C(=O)C=C2 (stereo unspecified) the results were RGS4 pot inactive, MrgX1 allo act 12.3*, MrgX1 agonist inactive, RGS4 inh inactive and MrgX1 antagonist inactive.
For Cc1ccc(/C=N/NC(=O)CSc2nc3ccccc3c(=O)n2-c2ccccc2C)s1 the results were RGS4 pot inactive, MrgX1 allo act inactive, MrgX1 agonist inactive, RGS4 inh inactive and MrgX1 antagonist inactive.
For Cc1cccc(CN2C(=O)/C(=C\c3ccc(C(=O)NCCN4CCOCC4)cc3)Sc3ccccc32)c1 the results were RGS4 pot -7.32*, MrgX1 allo act inactive, MrgX1 agonist inactive, RGS4 inh inactive and MrgX1 antagonist inactive.
`CC1CCCN(C(=O)CCS(=O)(=O)c2ccc3c(c2)NC(=O)C(C)S3)C1` (stereo unspecified) gave RGS4 pot inactive, MrgX1 allo act inactive, MrgX1 agonist inactive, RGS4 inh inactive and MrgX1 antagonist inactive.
Screening CCc1ccc([C@@H]2CC=C(C(=O)O)[C@H](c3ccc(F)cc3)N2S(=O)(=O)c2ccc(C)cc2)cc1 returned MrgX1 allo act inactive, MrgX1 agonist inactive and MrgX1 antagonist inactive.
For O=C(CNCc1ccccn1)Nc1ccc([N+](=O)[O-])cc1C(=O)Nc1ccccc1F the results were RGS4 pot inactive, MrgX1 allo act inactive, MrgX1 agonist inactive, RGS4 inh inactive and MrgX1 antagonist inactive.
Cc1nc(N2CCOCC2)nc(OCCN2CCOCC2)c1[N+](=O)[O-] was read as RGS4 pot inactive, MrgX1 allo act inactive, MrgX1 agonist inactive, RGS4 inh inactive and MrgX1 antagonist -5.25*.
CCOC(=O)Nc1ccc2c(COC(=O)c3ccccc3O)cc(=O)oc2c1 was read as RGS4 pot inactive, MrgX1 allo act inactive, MrgX1 agonist inactive, RGS4 inh inactive and MrgX1 antagonist inactive.
For COC(=O)C(Cc1ccc(O)cc1)NC(=O)CCOc1ccc(OC)cc1 (stereo unspecified) the results were RGS4 pot inactive, MrgX1 allo act inactive, MrgX1 agonist inactive, RGS4 inh inactive and MrgX1 antagonist inactive.
CC1(C)CC(=O)c2c(O)cc(OCC(=O)N3CCN(c4ccccc4)CC3)cc2O1 was read as RGS4 pot inactive, MrgX1 allo act inactive, MrgX1 agonist inactive, RGS4 inh inactive and MrgX1 antagonist inactive.
For Cc1ccccc1CN(CC(=O)Nc1cccc([N+](=O)[O-])c1)S(=O)(=O)c1ccc(Cl)cc1 the results were RGS4 pot -7.25*, MrgX1 allo act inactive, MrgX1 agonist inactive, RGS4 inh inactive and MrgX1 antagonist inactive.
For Cn1c(=S)[nH]c2sc3c(c2c1=O)CCC(C(C)(C)C)C3 (stereo unspecified) the results were RGS4 pot inactive, MrgX1 allo act inactive, MrgX1 agonist inactive, RGS4 inh inactive and MrgX1 antagonist inactive.
